Screening results: PubChem, several laboratories
KCNK3 inh: human KCNK3 channel inhibition, primary screen. O14649. CHO-KCNK3 thallium flux, FluxOR fluorescence; active compounds read low. B-score at 10 µM. 340,000 tested, 0.84% active;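 active = B-score under library mean minus 4 SD, starting fluorescence ratio at most library mean plus 5 SD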;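 also: more negative B-score means stronger inhibition of thallium flux through KCNK3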
Target sequence (O14649 whole entry, looked up): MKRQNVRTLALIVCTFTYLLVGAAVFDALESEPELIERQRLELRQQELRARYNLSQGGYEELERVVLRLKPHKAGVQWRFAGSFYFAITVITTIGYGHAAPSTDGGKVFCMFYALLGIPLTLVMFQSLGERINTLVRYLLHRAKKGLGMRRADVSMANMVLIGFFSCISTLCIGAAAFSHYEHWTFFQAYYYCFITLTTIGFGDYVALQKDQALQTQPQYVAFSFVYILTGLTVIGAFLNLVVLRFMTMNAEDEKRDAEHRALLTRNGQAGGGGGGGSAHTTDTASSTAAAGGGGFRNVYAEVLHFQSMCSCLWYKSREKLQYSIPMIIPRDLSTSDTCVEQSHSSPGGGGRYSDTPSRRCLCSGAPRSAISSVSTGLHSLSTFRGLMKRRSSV
hERG protect: compounds protecting human hERG from proarrhythmic drug block. 310,000 tested, 0.51% active. Q12809. AID 1511. CHO-hERG, FluxOR thallium flux, dofetilide IC70 present. activation (rescue from dofetilide block), less the hit threshold, % at 10 µM;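 active = activation above the mean of controls blocked by dofetilide plus 5 SD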;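 also: thallium influx through hERG after potassium depolarization seen as dye fluorescence rise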
KCNK9 inh: inhibitors of human KCNK9 two-pore domain potassium channel. HEK293 KCNK9, FluxOR thallium flux fluorescence; active compounds read low. B-score at 10 µM. 310,000 tested, 1.2% active. AID 488922;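 active = ratio B-score over 3 SD below the library mean, with starting fluorescence within 5 SD of its mean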;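 also: negative B-score means less thallium flux so channel inhibition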
KCNQ1 pot: human KCNQ1 channel potentiation or activation; P51787; CHO-K1 KCNQ1, thallium flux FluxOR fluorescence; active compounds read high; B-score at 10 µM; 310,000 tested, 0.35% active;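 active = fluorescence ratio B-score, a plate-corrected score, at least three library SD, with initial intensity B-score within 5 SD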
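Material: CHO-K1 cells stably expressing KCNQ1. Medium: assay buffer for compound exposure, DMSO matched across wells. Reagent: K+/Tl+ depolarizing stimulus. Compound dosing: single-concentration screen. Times: 37 °C overnight plating, 90-min dark dye load, 20-min compound pretreatment. Technique: FluxOR Tl+ flux fluorescence.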
KCNQ1 block: inhibitors of human KCNQ1 potassium channel; CHO-K1 KCNQ1, FluxOR thallium flux fluorescence; active compounds read high; B-score at 10 µM; P51787; 310,000 tested, 1.3% active;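 active = compounds whose thallium flux B-score, printed positive for inhibition, exceeds three library SD while starting fluorescence stays within three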;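 also: channel opened by potassium depolarization with thallium stimulus after 20 min compound exposure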
KCC2 mod: modulators of human KCC2 chloride dependent transport; Q9H2X9; B-score of Tl+ flux slope (higher = more flux/activation; lower = inhibition) at 10 µM; 190,000 tested, 2.2% active; KCC2 cells, thallium flux FluoZin-2 fluorescence;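 active = thallium flux slope and its plate-corrected score both differing from the plate sample mean at a set confidence after two filtering rounds, in either direction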;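 also: slope of fluorescence scaled to starting intensity during 10 to 20 s after thallium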
KCNK3 confirm: confirmation of human KCNK3 two-pore domain potassium channel inhibitors; shares compounds with KCNK3 inh; CHO-KCNK3 thallium flux, FluxOR fluorescence; 0% buffer, 100% carvedilol maximal block; ratio percent of control, % at 10 µM; 2,400 tested, 99% active;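 active = ratio percent of control, averaged over triplicates, above buffer control mean plus 5 SD, cut at about 64% in these data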;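 also: ratio is the fluorescence rise from min to max over baseline after thallium stimulus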
KCNK3 noninduced: counter-screen for KCNK3 inhibitors: effect in non-induced cells. shares compounds with KCNK3 inh. non-induced KCNK3 parental cells, FluxOR thallium flux; active compounds read low. thallium flux ratio (lower = more inhibition) at 10 µM. 2,400 tested, 40% active. AID 651747;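 active = thallium flux ratio, averaged over three wells, more than 5 SD below the buffer control mean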;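 also: host cells are CHO cells without KCNK3 induction; ratio is peak minus trough fluorescence over baseline then normalized to buffer controls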
Numbers without * were called inactive; i = inactive; · = not tested or not shown. Compounds with a hit are over-represented: about 4.1% of the library has one in this group of screens.

SMILES	KCNK3 inh	hERG protect	KCNK9 inh	KCNQ1 pot	KCNQ1 block	KCC2 mod	KCNK3 confirm	KCNK3 noninduced
C[C@H](CO)N1C[C@H](C)[C@@H](CN(C)CC2CCCCC2)Oc2c(NS(=O)(=O)c3ccc(F)cc3)cccc2C1=O	i	·	·	·	·	·	·	·
COc1cccc(NC(=O)CN(C)C(C)C(=O)NC(=O)NC2CCCCC2)c1 (centres undefined)	i	·	·	·	·	·	·	·
CSc1cc(-c2ccccc2)n(Cc2ccc(Cl)cc2Cl)c(=O)c1C#N	i	-9.4	i	i	i	·	·	·
COc1ccc(S(=O)(=O)Nc2ccc3c(c2)C(=O)N([C@H](C)CO)C[C@H](C)[C@@H](CN(C)C(=O)Nc2c(C)noc2C)O3)cc1	i	·	·	·	·	·	·	·
COc1ccccc1C(=O)NCCC(=O)N1CCCC(C(F)(F)F)C1 (centres undefined)	-9.51*	-0.2	i	i	i	·	77.3*	i
CC1CCCN(C(=O)CNC(=O)c2ccco2)C1 (centres undefined)	i	-5.8	i	i	i	·	·	·
CCSc1cc(N2CCCC2)nc(-c2ccc(C)cc2)n1	i	1.2	i	i	i	1.19	·	·
Cc1cccc(C(=O)Nc2cc(NC(=O)c3cccs3)ccc2C)c1	-9.73*	-4.4	i	i	i	·	112.0*	i
Cc1[nH]c2ccc(F)cc2c1CCN(Cc1ccco1)C(=S)NC(C)(C)C	-10.5*	1.0	i	i	7*	-0.862	119.7*	0.159*
CCc1ccc(-c2cc(C)no2)cc1S(=O)(=O)N1CCN(c2ccccc2OC)CC1	-9.56*	-12.8	i	i	i	·	82.7*	0.151*
Cc1ccc(C(=O)Nc2cccc(NC(=O)c3cccs3)c2)c(C)c1	-10.5*	-3.1	-6.99*	i	i	·	85.0*	i
COc1cc(C)ccc1OCCOc1cc(C)ccc1Cl	-8.72*	-9.6	i	i	i	0.909	88.3*	i
CN(c1nc2ccccc2nc1Cl)S(=O)(=O)c1ccccc1	i	-16.5	i	i	i	·	·	·
O=C(C[n+]1ccccc1)N/N=C/c1ccc(C(=O)O)cc1	i	·	·	·	·	·	·	·
O=[N+]([O-])c1ccc(C2=NN(CCO)C(=Nc3ccc(OC(F)(F)F)cc3)SC2)cc1	-10.1*	-9.1	i	i	i	0.272	131.0*	i
C/C(=N/Nc1ccc(F)cc1)c1ccc(Cl)s1	i	0.2	i	i	i	-0.798	·	·
COc1ccccc1N(CC(=O)Nc1cc(C)on1)S(=O)(=O)c1cccc(C(F)(F)F)c1	i	·	·	·	·	·	·	·
CCC(C(=O)O/N=C(\N)c1ccccc1)c1ccccc1 (centres undefined)	i	-6.1	i	i	i	-0.538	·	·
COc1ccc(N=Cc2c(O)c3ccccc3n2C(C)=O)cc1	-12.9*	-16.7	i	i	i	i	142.7*	0.0977*
CC1CCC(NC(=O)CN2C(=O)C3CC=CCC3C2=O)CC1 (centres undefined)	i	·	·	·	·	·	·	·
CCOc1ccc(/C=N/NC(=O)Cc2csc(Nc3cccc(C(F)(F)F)c3)n2)cc1	-10.6*	-3.8	i	i	i	0.303	105.7*	i
Cc1nonc1C1CCCN1Cc1cn[nH]c1-c1ccc(-c2ccccc2)cc1 (centres undefined)	-8.89*	-9.6	-7.03*	i	i	0.0658	102.3*	i
COc1ccc(OC)c(NC(=S)N2c3ccccc3CC2C)c1 (centres undefined)	-9.09*	-8.1	i	i	i	·	105.0*	i
COCCN(C(=O)c1ccco1)c1nc(-c2ccccc2)cs1	-10.2*	-6.2	i	i	i	·	91.7*	0.152*
CCc1nnc(NC(=O)C2CCN(C(=O)c3ccco3)CC2)s1	-8.84*	-0.6	i	i	i	·	80.7*	i
SMILES	KCNK3 inh	hERG protect	KCNK9 inh	KCNQ1 pot	KCNQ1 block	KCC2 mod	KCNK3 confirm	KCNK3 noninduced
Cc1ccc(Nc2ncc3c(=O)[nH][nH]c(=O)c3n2)cc1	i	·	·	·	·	·	·	·
Cc1ccc(C2N(c3ccc(Cl)cc3)C(=O)N3CCCN23)cc1 (centres undefined)	-9.61*	-10.2	i	i	i	-0.614	90.0*	i
C[C@H](O)[C@@H]1C(=O)N2CCc3ccc(N4CCOCC4)cc3[C@@H]2C[C@@H]1N(C)C(=O)Nc1ccccc1	i	·	·	·	·	·	·	·
Cc1ccc2nc(N/N=C\c3ccc([N+](=O)[O-])o3)nc(-c3ccccc3)c2c1	-10.9*	-19.6	-6.89*	i	7*	-1.96	147.3*	0.0867*
O=C(NCc1cccc(CNC(=O)C(=O)NCC2CCCO2)c1)C(=O)NCC1CCCO1 (centres undefined)	i	-5.0	i	i	i	0.0653	·	·
CCc1ccc(NC(=S)Nc2cc(OC)c(NC(=O)C(C)C)cc2OC)cc1	i	-12.1	i	i	i	-2.24	·	·
OC1(c2ccc(OC(F)F)cc2)CSC(=Nc2cccnc2)N1Cc1ccco1 (centres undefined)	-11.4*	-33.5	i	i	i	-0.649	96.7*	i
Cc1ccsc1C(=O)NCCC(c1ccccc1)c1ccccc1	-9.05*	-4.1	i	i	i	0.136	105.3*	i
Cc1ccccc1NC(=S)NC(NC(=O)COc1ccccc1)C(Cl)(Cl)Cl (centres undefined)	i	-7.2	i	i	i	·	·	·
[S-]C(=Nc1ccc(Cl)cc1)N[n+]1ccccc1	i	-6.8	i	i	i	-0.352	·	·
CCC(CC)C(=O)Nc1cccc(C(=O)Nc2ccc3c(c2)OCO3)c1	-11.9*	-15.2	-7.58*	i	i	·	91.7*	i
O=[N+]([O-])c1ccc(/C=C/c2ccc3ccccc3n2)cc1	-9.22*	-3.6	i	i	i	0.175	93.7*	i
CCN(CC)CCNC(=O)CCc1nnc2ccc(N3CCC(C)CC3)nn12	i	-0.5	i	i	i	·	·	·
CCN1CCN(S(=O)(=O)c2ccc(Cl)c(C(=O)N(C)Cc3ccc(C(C)(C)C)cc3)c2)CC1	i	·	·	·	·	·	·	·
